Measured values from different studies.
Target: Serine/threonine-protein kinase ICK (CILK1, Homo sapiens, UniProt Q9UPZ9)
One construct used (Q9UPZ9 1-632): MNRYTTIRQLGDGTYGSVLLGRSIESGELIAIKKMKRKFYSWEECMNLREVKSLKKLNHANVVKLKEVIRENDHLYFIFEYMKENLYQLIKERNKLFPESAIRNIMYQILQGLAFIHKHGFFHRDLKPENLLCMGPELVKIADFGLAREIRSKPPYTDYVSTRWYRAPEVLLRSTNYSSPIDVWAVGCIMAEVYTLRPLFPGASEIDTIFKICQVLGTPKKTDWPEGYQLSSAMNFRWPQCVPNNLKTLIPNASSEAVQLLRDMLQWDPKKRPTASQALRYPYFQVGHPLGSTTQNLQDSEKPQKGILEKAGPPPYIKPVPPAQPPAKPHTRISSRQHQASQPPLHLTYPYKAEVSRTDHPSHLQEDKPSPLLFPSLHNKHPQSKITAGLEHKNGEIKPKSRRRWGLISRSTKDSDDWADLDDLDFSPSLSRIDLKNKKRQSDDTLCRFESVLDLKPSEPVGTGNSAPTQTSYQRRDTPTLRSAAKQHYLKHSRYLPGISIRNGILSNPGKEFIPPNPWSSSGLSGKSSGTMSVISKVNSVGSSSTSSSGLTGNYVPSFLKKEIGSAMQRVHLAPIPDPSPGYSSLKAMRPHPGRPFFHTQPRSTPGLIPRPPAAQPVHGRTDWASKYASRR

For `CN1CC(Oc2cnc(C#N)cc2-c2ccn3nc(NC(=O)C4CC4)cc3c2)C1`, the inhibition was -20% (enzyme activity, inhibitor; 1 µM).
For `CO[C@@H](C)c1c(Nc2ccc([C@H](N(C)C(=O)C3CCS(=O)(=O)CC3)C(F)(F)F)cc2)cnc2cc(Cl)nn12`, the remaining binding was 70% (cell-free assay, competition with immobilised ligand; 1 µM).
`Cc1sc(C(=O)NC2COC2)cc1-n1cc(NC(=O)Nc2c(F)cccc2Cl)cn1` has a remaining activity of 100% (enzyme activity, inhibitor; 10 µM).
`O=C1NC(c2ccccn2)Sc2ccccc21` (stereo not drawn) has a remaining binding of 86% (cell-free assay, competition with immobilised ligand; 1 µM).
`O=C(Nc1cnn(-c2csc(C(=O)NC3COC3)c2)c1)Nc1c(F)cccc1Cl` has a remaining activity of 96.6% (enzyme activity, inhibitor; 5 µM).
The remaining signal of `Nc1ncnc2occ(-c3ccc(NC(=O)Nc4cc(C(F)(F)F)ccc4F)cc3)c12` is reported as 12% (cell-free assay; 20 µM).
For `Cc1ccc(C(=O)Nc2ccc(CN3CCN(C)CC3)c(C(F)(F)F)c2)cc1C#Cc1cnc2cccnn12`, the remaining activity was 96% (enzyme activity; 23.5 nM).
With `CC(C)(O)[C@H]1CC[C@H](Nc2ccc3ncc(-c4cccc(C(F)(F)F)c4)n3n2)CC1` the remaining activity was 86% (enzyme activity, inhibitor; 1 µM).
For `Cc1ccc(C(=O)NCc2ccsc2)cc1C#Cc1cn(C(C)C)c2ncnc(N)c12`, the activity vs control was 103% (enzyme activity, inhibitor; 1 µM).
